Compound activity (PubChem BioAssay)
CSC inhib: cancer stem cell inhibition. 300,000 tested, 1.1% active. cancer stem cell-like cells viability, luminescence. inhibition, % at 7.5 µM; in the data active means inhibition above about 75%; inconclusive means no clear call, values can overlap the other calls; tested in HMLE shEcad cells
SKKanGAS inh: SKKanGAS growth inhibition | S. pyogenes SKKanGAS, kanamycin growth, BacTiter-Glo, 6 h | AID 1662 | 300,000 tested, 1.3% active | inhibition, % at 7.5 µM;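 active means mean replicate score, as percent of positive control median, at least 50; inconclusive means mean below 50 but one replicate at or above 50; inactive means mean and every replicate below 50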;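 further: strain carries kanamycin resistance gene driven by streptokinase promoter and grows in 40 µg/ml kanamycin; loss of luminescence reflects streptokinase promoter inhibition or plain growth inhibition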
Calb FLC: affects C. albicans growth with fluconazole; C. albicans CaCi-2 (fluconazole-resistant clinical isolate) + fluconazole, Alamar Blue growth, 48 h; growth inhibition, % (concentration not given with the values); AID 1979; 300,000 tested, 0.57% active;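 active means growth inhibition above about 58% in most replicates, limit read from the data, passing the limit was not always enough; inconclusive means exactly half the replicates above a set limit; inactive means most replicates below a set limit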;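 further: all wells also contain fluconazole at 8 µg/ml as a sub-toxic cotreatment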
Beta apoptosis: beta cell apoptosis inhibition; INS-1E cytokine-induced death, ATP luminescence, 48 h; percent of positive-control rescue, neutral wells zero; protection from apoptosis, % (test concentration not listed); 300,000 tested, 0.8% active;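 active means Every replicate reaches about 75%, or at least half do and their mean reaches it too, limit read from the data; inconclusive means At least half of replicates reach the limit but their mean does not; inactive means Under half of replicates reach the limit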;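 further: higher means more ATP so stronger rescue from cytokine killing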
Mdm2 MdmX PPI: human Mdm2/MdmX binding inhibition; SaOS-2 split-luciferase Mdm2/MdmX complementation, luminescence; O15151+Q00987; inhibition, % at 8 µM; 330,000 tested, 3% active;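 active means inhibition of at least 50% at 8 µM in the primary screen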
Target sequence (O15151 whole entry, looked up): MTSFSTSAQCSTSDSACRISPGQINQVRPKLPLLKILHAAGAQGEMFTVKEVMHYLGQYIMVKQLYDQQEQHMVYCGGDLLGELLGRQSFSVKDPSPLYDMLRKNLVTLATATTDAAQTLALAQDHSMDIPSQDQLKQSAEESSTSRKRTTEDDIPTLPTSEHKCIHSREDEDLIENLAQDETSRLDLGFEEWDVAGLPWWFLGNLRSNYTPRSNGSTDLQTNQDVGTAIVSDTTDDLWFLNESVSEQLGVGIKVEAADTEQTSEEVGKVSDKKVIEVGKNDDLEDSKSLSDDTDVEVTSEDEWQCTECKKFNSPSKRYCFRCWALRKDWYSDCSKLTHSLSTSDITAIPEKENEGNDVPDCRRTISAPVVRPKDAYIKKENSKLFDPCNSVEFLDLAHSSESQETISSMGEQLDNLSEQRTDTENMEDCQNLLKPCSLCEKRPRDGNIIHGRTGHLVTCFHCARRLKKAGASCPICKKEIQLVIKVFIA
Target sequence (Q00987 whole entry, looked up): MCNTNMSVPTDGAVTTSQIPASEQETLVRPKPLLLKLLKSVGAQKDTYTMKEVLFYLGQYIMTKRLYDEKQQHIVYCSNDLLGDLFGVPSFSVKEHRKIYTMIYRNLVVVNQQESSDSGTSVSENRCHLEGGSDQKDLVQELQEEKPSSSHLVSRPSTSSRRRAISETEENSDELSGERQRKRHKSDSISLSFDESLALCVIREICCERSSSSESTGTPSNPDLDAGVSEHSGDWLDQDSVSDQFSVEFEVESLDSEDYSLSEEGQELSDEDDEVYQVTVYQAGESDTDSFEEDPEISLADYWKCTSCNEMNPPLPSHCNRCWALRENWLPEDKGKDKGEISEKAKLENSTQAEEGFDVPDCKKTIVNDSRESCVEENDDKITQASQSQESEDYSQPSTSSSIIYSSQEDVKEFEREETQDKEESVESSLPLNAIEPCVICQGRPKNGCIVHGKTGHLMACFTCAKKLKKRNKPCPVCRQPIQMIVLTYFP
T cruzi repl: blocks replication of Trypanosoma cruzi | T. cruzi beta-gal in NIH3T3, luminescence, 90 h | inhibition, % (concentration not given with the values) | 300,000 tested, 1.4% active;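 active means mean inhibition across valid replicates above about 55%, limit read from the data; inconclusive means mean below that limit but half or more replicates reach it; inactive means mean below it, under half of replicates reach it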;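 further: signal also drops with host cell toxicity which is not excluded here; higher percent means less beta-gal luminescence so fewer parasites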
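compound dosing = single 50 nL compound addition per well in DMSO | material = NIH/3T3 host cells with β-galactosidase reporter T. cruzi | input = 5,000 host fibroblasts per well | timing = ≥90 h infection period, 3 h prior cell attachment | read-out basis = percent inhibition of parasite-derived β-gal signal | detection = GalScreen β-gal luminescence, detergent lysis, 60 min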
Mdm2 MdmX conf: confirmation of human Mdm2/MdmX interaction inhibitors; shares compounds with Mdm2 MdmX PPI; Mdm2-MdmX binding, luminescent assay; inhibition, % at 8 µM; 10,000 tested, 55% active; AID 489028; in the data active means inhibition above about 40%
Full FLuc ctr: full-length luciferase inhibition in Mdm2/MdmX counter-screen; shares compounds with Mdm2 MdmX PPI; SaOS-2 full-length luciferase counterscreen, luminescence; inhibition, % at 8 µM; 6,200 tested, 77% active;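 active means mean inhibition at 8 µM reaching about 37%, which flags the compound as non-specific, limit read from the data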;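 further: p53-null SaOS-2 cells with luciferase driven by a doxycycline-inducible promoter; compound on cells about two nights before reading with doxycycline added after day one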
Large screens that a line does not name were inactive (follow-up assays come after a bar, where shown). Sampled rows, rich in hits. Any-hit rate of the full collection: about 5.7%.

O=C(/C=C\Nc1ccccn1)c1ccccc1	none
Cc1sc(NC(=O)c2cc(-c3ccc(Cl)cc3)nc3ccccc23)c(C(N)=O)c1C	Mdm2 MdmX PPI 73.3 (no result: T cruzi repl) | Mdm2 MdmX conf inactive | Full FLuc ctr 76.2
Cc1ccc(-c2cc(NC(=O)CCl)n(-c3ccccc3)n2)cc1	CSC inhib 96, Mdm2 MdmX PPI 92 | Mdm2 MdmX conf inactive
COc1ccc(CCN2CCC(Nc3nc4ccccc4n3Cc3ccc(F)cc3)CC2)cc1	Mdm2 MdmX PPI 99 (no result: Calb FLC) | Mdm2 MdmX conf 91 | Full FLuc ctr 47
COc1ccc(C(=O)C[n+]2ccc(N(C)C)cc2)cc1	none
Cc1cc(C)n(S(=O)(=O)/C=C/c2ccccc2)n1	Mdm2 MdmX PPI 73 | Mdm2 MdmX conf 89 | Full FLuc ctr 52
O=C(COC(=O)CCc1c[nH]c2ccccc12)Nc1ccccc1C(F)(F)F	none (no result: CSC inhib, SKKanGAS inh, Calb FLC, T cruzi repl)
CC1CCCCN1C(=O)COC(=O)c1cc([N+](=O)[O-])ccc1N1CCOCC1 (stereo not drawn)	none
CC(=O)Oc1ccc(C(=O)Nc2cccc(C(=O)c3cccc(NC(=O)c4ccc(OC(C)=O)cc4)c3)c2)cc1	Mdm2 MdmX PPI 79 | Mdm2 MdmX conf inactive | Full FLuc ctr 86
CNc1nc2ccccc2n1CC(=O)c1ccccc1	none
Cc1cc(NC(c2cccnc2)c2ccc3cccnc3c2O)no1 (stereo not drawn)	Beta apoptosis 104, Mdm2 MdmX PPI 74 (no result: CSC inhib) | Mdm2 MdmX conf 68 | Full FLuc ctr 40
O=C(O)Cc1cc(I)c(Oc2ccc(O)c(I)c2)c(I)c1	Mdm2 MdmX PPI 53 | Mdm2 MdmX conf inactive
Cn1nc(-c2ccccn2)nc2c(=O)n(C)c(=O)nc1-2	CSC inhib 120.2, SKKanGAS inh 52.2, Beta apoptosis 126.7, Mdm2 MdmX PPI 66.1, T cruzi repl 58.6 | Mdm2 MdmX conf 80.2 | Full FLuc ctr inactive
O=C(Nc1cccc(-c2nc3ccccc3o2)c1)c1cccnc1	none
Cn1cc(Br)c(-c2cccc(NC(=O)CC(C)(C)CC(=O)O)c2)n1	none (no result: Beta apoptosis)
Cn1cc(C(=O)N/N=C/c2ccc(Br)c([N+](=O)[O-])c2)c2ccccc21	Mdm2 MdmX PPI 51 | Mdm2 MdmX conf inactive
C/C(=N/NC(=O)c1sc(=S)n(C)c1C)c1ccccc1	Mdm2 MdmX PPI 53 | Mdm2 MdmX conf inactive
COc1cc(C(=O)NC(=S)Nc2ccc(NC(=O)c3ccco3)cc2)cc(OC)c1OC	SKKanGAS inh 66.2, Mdm2 MdmX PPI 54.3 | Mdm2 MdmX conf inactive
Nc1[nH]nc2nc3ccccc3cc12	none
COc1ccccc1Nc1nc(N)nc(CCl)n1	Mdm2 MdmX PPI 71.8 | Mdm2 MdmX conf 68.5 | Full FLuc ctr 54.4
Cc1cc(C(=O)N/N=C/c2ccc(Cl)c([N+](=O)[O-])c2)c(C)n1-c1ccc(F)cc1	Mdm2 MdmX PPI 95.9 | Mdm2 MdmX conf 82.6 | Full FLuc ctr 44.8
NS(=O)(=O)c1cccc(NC(=O)CSc2nc3ccccc3c(=O)n2CC2CCCO2)c1 (stereo not drawn)	none (no result: CSC inhib, SKKanGAS inh, Calb FLC, Beta apoptosis, T cruzi repl)
COc1ccc(S(=O)(=O)N2CCOCC2)cc1NC(=O)CCNC(=O)c1ccc([N+](=O)[O-])cc1	none (no result: CSC inhib, SKKanGAS inh, Calb FLC, T cruzi repl)
CC(C)(C)c1ccc(C(=O)O/N=C(\N)c2ccccc2)cc1	Mdm2 MdmX PPI 97 | Mdm2 MdmX conf 88 | Full FLuc ctr inactive
Cc1[nH]c2ccccc2c1/C=N/Nc1nc2ccccc2[nH]1	SKKanGAS inh 61, Beta apoptosis 118, Mdm2 MdmX PPI 62, T cruzi repl inconclusive | Mdm2 MdmX conf inactive
CSc1nnc(NC(=O)c2nc(S(=O)(=O)Cc3cccc(C)c3)ncc2Cl)s1	CSC inhib 110, Mdm2 MdmX PPI 100 | Mdm2 MdmX conf 92 | Full FLuc ctr 50
Fc1ccccc1/C=N/Nc1nc(-c2ccccn2)nc2ccccc12	Beta apoptosis 105, Mdm2 MdmX PPI 82, T cruzi repl 55 | Mdm2 MdmX conf 78 | Full FLuc ctr 57
C=CCn1c(SCc2nc3ccccc3c(=O)[nH]2)nc2sc3c(c2c1=O)CCCC3	Mdm2 MdmX PPI 85 | Mdm2 MdmX conf inactive
C=CCC[C@@H](Cc1ccc(F)cc1)C(=O)OC[C@@H](NC(=O)[C@@H](CC=C)CC(=O)N(CCO)Cc1ccccc1)c1ccccc1	Mdm2 MdmX PPI 88 (no result: CSC inhib, SKKanGAS inh, Calb FLC, T cruzi repl) | Mdm2 MdmX conf inactive
Cn1c(/C=C/c2ccc(Cl)cc2)c([N+](=O)[O-])c(=O)n(C)c1=O	Mdm2 MdmX PPI 64.0 | Mdm2 MdmX conf 43.9 | Full FLuc ctr 37.1
COc1cc(-c2cc(=O)c3c(O)c(OC)c(OC)c(O)c3o2)ccc1O	none
Cc1ccc(-n2nc(C)c(NC(=O)CCl)c2C)cc1	Mdm2 MdmX PPI 85 | Mdm2 MdmX conf 43 | Full FLuc ctr 71
CC1CCCCC1NC(=O)Cc1ccc(S(=O)(=O)N2CCOCC2)s1 (stereo not drawn)	none (no result: Beta apoptosis)
Cc1ccc(S(=O)(=O)/N=C2\C=C(Nc3ccc(O)cc3)C(=O)c3ccccc32)cc1	CSC inhib 133, Beta apoptosis 120, Mdm2 MdmX PPI 95 (no result: SKKanGAS inh, Calb FLC, T cruzi repl) | Mdm2 MdmX conf 89 | Full FLuc ctr inactive
CC(C)CC1Nc2ccc(C(=O)NCCCN3CCCCC3C)cc2NC1=O (stereo not drawn)	none
CC(=O)c1cc2ccc(O)cc2oc1=O	none
O=C1N/C(=N\N=C\c2cccs2)SC1Cc1ccc(Cl)cc1Cl (stereo not drawn)	Mdm2 MdmX PPI 73.9 | Mdm2 MdmX conf 51.5 | Full FLuc ctr 69.6
CCn1nc(C)c(CN2CCC(C(=O)Nc3cccc(-c4cccc(F)c4)c3)CC2)c1C	Mdm2 MdmX PPI 53 | Mdm2 MdmX conf inactive
O=C(CSc1nncs1)Nc1ccc2c(c1)OCO2	none
O=C(Nc1ccccc1O)c1nc(Cl)ccc1Cl	none
O=C(Nc1ccc(N2CCOCC2)nc1)c1cccs1	none
NC(=O)CC(NC(=O)Cc1cccc2ccccc12)c1ccc(NCCCN2CCCC2=O)c([N+](=O)[O-])c1 (stereo not drawn)	none
COc1ccc(NC(=O)c2cc(-c3ccccn3)nc3c(C)cc(C)cc23)c(C)c1	Mdm2 MdmX PPI 77 | Mdm2 MdmX conf 47 | Full FLuc ctr 104
CC[C@]12c3[nH]c4ccc(OC)cc4c3CCN1C(=O)C(CC(=O)NCC13CC4CC(CC(C4)C1)C3)C[C@@H]2C(=O)N1CCN(C(=O)c2ccco2)CC1 (stereo partly drawn)	none (no result: CSC inhib, SKKanGAS inh, Calb FLC, Beta apoptosis, T cruzi repl)
CCOc1cc(/C=C2\SC(=S)N(NS(=O)(=O)c3ccccc3)C2=O)ccc1O	Calb FLC 88.3
CCOc1ccc(C)cc1S(=O)(=O)n1ccnc1	none
O=C1CCC2S/C(=C/Nc3ccc(C(F)(F)F)cc3)C(=O)N12 (stereo not drawn)	none
Cc1ccc(-n2ccnc2SCC(=O)c2c(N)n(C3CC3)c(=O)[nH]c2=O)cc1C	none (no result: CSC inhib, SKKanGAS inh, Calb FLC, T cruzi repl)
COc1cnc(-c2ccccn2)nc1Oc1ccc(Cl)cc1	none
